Assay results from different studies.
Lines come from different studies, so protocols differ.

| SMILES | species | sample | route | dose | notes | Cmax |
| --- | --- | --- | --- | --- | --- | --- |
| Cn1cc(-c2ccc(S(=O)(=O)[C@@H]3C[C@@H](C(=O)NC4(C#N)CC4)N(C(=O)C4(C(F)(F)F)CC4)C3)c(C(F)(F)F)c2)cn1 | human | plasma | oral | 30 mg | single dose, fasted, healthy volunteers | 212 ng/mL |
| CC(C)n1cc(C#N)c2cc(-n3cc(C(=O)O)cn3)ccc21 | human | plasma | oral | 400 mg | single dose, fasted, healthy volunteers | 14700 ng/mL |
| FC(F)(F)c1ccc(CNc2ccc(Cc3c[nH]c4ncc(Cl)cc34)cn2)cn1 | human | plasma | oral | 1000 mg | multiple doses, patients | 4440 ng/mL |
| FC(F)(F)c1ccc(CNc2ccc(Cc3c[nH]c4ncc(Cl)cc34)cn2)cn1 | human | plasma | oral | 600 mg | single dose, fasted, healthy volunteers | 4220 ng/mL |
| O=C(/C=C/c1cccc(S(=O)(=O)Nc2ccccc2)c1)NO | human | plasma | intravenous | 1900 mg/m² | patients | 106000 ng/mL |
| COc1cc(C(=O)NC2CCN(C)CC2)c(F)cc1Nc1ncc(C(F)(F)F)c(Oc2cccc3c2C(=O)N(C)C3)n1 | human | plasma | oral | 50 mg | multiple doses, once daily, steady state, patients | 430 nM |
| NS(=O)(=O)NCCNc1nonc1C(=NO)Nc1ccc(F)c(Br)c1 | human | plasma | oral | 500 mg | multiple doses, twice daily, steady state, patients | 4820 nM |
| CO[C@H]1CC[C@H](N2C(=O)CNc3ncc(-c4ccc(C(C)(C)O)nc4)nc32)CC1 | human | plasma | oral | 60 mg | patients | 319 ng/mL |
| CCc1nc2c(C)cc(N3CCN(CC(=O)N4CC(O)C4)CC3)cn2c1N(C)c1nc(-c2ccc(F)cc2)c(C#N)s1 | human | plasma | oral | 60 mg | single dose, fed, healthy volunteers | 600 ng/mL |
| COc1ccc([C@@H]2CN(C(=O)[C@@H](O)CO)C[C@@]2(C)[C@@H](C)O)cc1OC1CN(c2ccc(C)cn2)C1 | human | plasma | oral | 5 mg | single dose, healthy volunteers | 213 ng/mL |
| COCCOc1cnc2ccn([C@H](C)c3nnc4c(F)cc(-c5cnn(C)c5)cn34)c(=O)c2c1 | human | plasma | oral | 200 mg | multiple doses, once daily, patients | 3760 ng/mL |
| Cn1c(=O)oc2ccc(-c3ccc(C[C@@H](C#N)NC(=O)[C@@H]4CNCCCO4)cc3)cc21 | male human | plasma | oral | 5 mg | single dose, healthy volunteers | 50.7 nM |
| COc1cc2c(cc1OC)CN(CCc1ccc(NC(=O)c3cc(OC)c(OC)cc3NC(=O)c3cnc4ccccc4c3)cc1)CC2 | human | plasma | intravenous | 1 mg/kg | patients | 2200 nM |
| CNC(=O)c1ccccc1Sc1ccc2c(/C=C/c3ccccn3)n[nH]c2c1 | human | plasma | oral | 5 mg | single dose, fasted | 51 ng/mL |
| CCCCC1=NC2(CCCC2)C(=O)N1Cc1ccc(-c2ccccc2S(=O)(=O)Nc2noc(C)c2C)c(COCC)c1 | human | plasma | oral | 200 mg | single dose, fasted, healthy volunteers | 5150 ng/mL |
| Br.Cc1ccc(Sc2ccccc2N2CCNCC2)c(C)c1 | human | plasma | oral | 5 mg | multiple doses, steady state, healthy volunteers | 9 ng/mL |
| C=C(F)C(=O)N1CCN(c2nc(OC[C@@H]3CCCN3C)nc3c2CCN(c2cccc4cccc(Cl)c24)C3)C[C@@H]1CC#N | human | plasma | oral | 600 mg | single dose, fasted | 984 ng/mL |

| SMILES | species | sample | route | dose | notes | Cmax |
| --- | --- | --- | --- | --- | --- | --- |
| O=C(Nc1c(Cl)cncc1Cl)c1ccc(OC(F)F)c(OCC2CC2)c1 | human | plasma | oral | 0.5 mg | single dose, fasted | 12.5 ng/mL |
| CC[C@H](C)C(=O)O[C@H]1C[C@H](O)C=C2C=C[C@H](C)[C@H](CC[C@@H](O)C[C@@H](O)CC(=O)O)[C@H]21 | human | plasma | oral | 20 mg | – | 11.4 ng/mL |
| CS(=O)(=O)CCNCc1ccc(-c2ccc3ncnc(Nc4ccc(OCc5cccc(F)c5)c(Cl)c4)c3c2)o1 | human | serum | oral | 1250 mg | single dose | 910 ng/mL |
| CNC(=O)c1cc(Oc2ccc(NC(=O)Nc3cc(C(C)(C)C)nn3-c3ccc4ncccc4c3)c(F)c2)ccn1 | human | plasma | oral | 100 mg | multiple doses, twice daily | 114 ng/mL |
| Cc1ccc(C(=O)N(CCCN)[C@@H](c2oc3cc(Cl)ccc3c(=O)c2Cc2ccccc2)C(C)C)cc1 | human | plasma | intravenous | 2 mg/m² | single dose, patients, infusion | 233 ng/mL |
| COc1cc2c(Nc3ccc(Br)cc3F)ncnc2cc1OCC1CCN(C)CC1 | human | plasma | oral | 85 mg/m² | multiple doses, once daily, patients | 716 ng/mL |
| Nc1cc(C(F)(F)F)c(-c2cc(N3CCOCC3)nc(N3CCOCC3)n2)cn1 | human | plasma | oral | 50 mg/day | patients | 595 ng/mL |
| CCCCC[C@H](O)CC[C@@H]1[C@H]2Cc3cccc(OCC(=O)O)c3C[C@H]2C[C@H]1O | human | plasma | inhaled | 18 µg | single dose, healthy volunteers | 0.43 ng/mL |
| CC(C)(O)c1ccccc1-c1ccc2[nH]c(/C=C/c3ccc(C(F)(F)F)cc3)nc2c1 | male human | plasma | oral | 120 mg | single dose, fasted, healthy volunteers | 261 ng/mL |
| C[C@@]1(c2cc(NC(=O)c3ccc(C#N)cn3)ccc2F)C=CSC(N)=N1 | male human | plasma | oral | 1 mg | single dose | 6.72 ng/mL |
| CCn1c(=O)c(-c2cc(NC(=O)Nc3ccccc3)c(F)cc2Br)cc2cnc(NC)cc21 | human | plasma | oral | 250 mg | single dose, patients | 1070 ng/mL |
| N#CN1C[C@H](n2nc(-c3ccc(Oc4ccc(Cl)cn4)cc3)c(C(N)=O)c2N)CCC12CC2 | human | plasma | oral | 600 mg | fed | 1020 ng/mL |
| CC(C)(C(=O)N1CCOc2c(C#N)cncc2C1)C(F)F | human | plasma | oral | 40 mg | single dose, fasted, healthy volunteers | 555 ng/mL |
| CCCOc1ccc([C@H]2CNC(=O)N2c2ccc3[nH]cnc3c2)cc1 | human | plasma | oral | 200 mg | single dose, fasted, healthy volunteers | 1200 ng/mL |
| CC(C)(Sc1ccncc1-c1ccc(C#N)c2ccccc12)C(=O)O | male human | plasma | oral | 5 mg | single dose, fasted, healthy volunteers | 72.9 ng/mL |
| CCO[C@H]1CCN(Cc2c(OC)cc(C)c3[nH]ccc23)[C@H](c2ccc(C(=O)O)cc2)C1 | human | plasma | oral | 100 mg | multiple doses, twice daily, patients | 2640 ng/mL |
| CO[C@@H]1[C@H](OC(=O)N2CC(CCN3CCOCC3)C2)CC[C@]2(CO2)[C@H]1[C@@]1(C)O[C@@H]1CC=C(C)C | human | plasma | subcutaneous | 3.6 mg | single dose, healthy volunteers | 16.1 ng/mL |
